Source: PubChem BioAssay
PAD4 inh – blocks human protein arginine deiminase 4; recombinant PAD4, RCA probe fluorescence polarization; 0.41% of 330,000 active; Q9UM07; AID 485272; inhibition, % at 6.36 µM;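 active = percent inhibition above a cutoff equal to the mean of all tested compounds plus 3 SD, cut at about 15% in these data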;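 also: 0% = PAD4 with RCA probe and DMSO and 100% = probe without PAD4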
Apaf-1 inh – human Apaf-1 inhibition; inhibition, % at 20 µM; O14727; reconstituted apoptosome caspase-3 activity, DEVD-Rh110 fluorescence; 0.71% of 330,000 active; AID 489030; active = inhibition of at least 40% at 20 µM;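 also: plate controls were DMSO wells for no effect and DEVD-CHO caspase inhibitor wells for full effect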
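detection = Rh110 fluorescence intensity | test system = biochemical Apaf-1 apoptosome reconstitution | also added = cytochrome c and DEVD-Rh110 substrate | schedule = 30 min plus 50 min, RT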
TDP2 inh – TDP2 (human) inhibition, absorbance primary screen. O95551. recombinant TDP2, T5PNP hydrolysis, p-nitrophenol absorbance 415 nm. inhibition, % at 12.8 µM. 0.34% of 370,000 active. AID 720702;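 active = inhibition above the mean of all tested compounds plus 3 SD, set per campaign, cut at about 25% in these data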;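 also: 0% = DMSO with enzyme and 100% = buffer with substrate but no TDP2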
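Evaluation: % inhibition relative to enzyme-containing and enzyme-free wells. Material: recombinant human TDP2. Benchmarks: enzyme-free and DMSO wells. Timing: enzyme reaction with compound for 2 h at 37 °C. Compound dosing: 12.8 µM only. Measured by: p-Nitrophenol epi absorbance. Reagent: T5PNP substrate at 5 mM, a TopII-DNA adduct mimic. Replication: single well per compound.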
Fh CTSL1 inh – counter-screen for PFM18AAP inhibitors: inhibitors of F. hepatica cathepsin L1. recombinant F. hepatica cathepsin L1, Z-Leu-Arg-MCA fluorescence. inhibition, % at 5.96 µM. 0.49% of 300,000 active. AID 1906;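 active = inhibition above the mean of all tested compounds plus 3 SD, set per screening campaign, cut at about 17% in these data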;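 also: 0% = plate median of test compound wells and 100% = 1 µM Z-Phe-Ala-diazomethylketone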
GSTO1 counter – blocks human GSTO1 in RBBP9 counter-screen | recombinant GSTO1, activity-based probe fluorescence polarization | inhibition, % at 5.96 µM | 1.1% of 300,000 active | AID 1974;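 active = inhibition above the campaign mean inhibition plus 3 SD, cut at about 35% in these data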;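 also: 0% = GSTO1-1 with DMSO and 100% = wells lacking GSTO1-1 enzyme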
PAD4 confirm – PAD4 (human) inhibition, confirmed | shares compounds with PAD4 inh | recombinant PAD4, RCA probe fluorescence polarization | inhibition, % at 6.36 µM | 28% of 1,200 active | AID 488796;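 active = mean inhibition across replicates above the hit cutoff set by the earlier primary screen, cut at about 15% in these data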;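 also: inhibitors block active-site labeling by the probe so polarization falls; 0% = PAD4 with probe and DMSO and 100% = probe without PAD4 enzyme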
Starred values were filed as active, the others as inactive; . = no result given; ! = repeats disagree. A selection: hits, their analogues and other compounds. The true share with any hit is near 1.8%.

SMILES | PAD4 inh | Apaf-1 inh | TDP2 inh | Fh CTSL1 inh | GSTO1 counter | PAD4 confirm
Cn1nnnc1Sc1ncnc2scc(-c3ccc([N+](=O)[O-])cc3)c12 | 17* | -2 | -3 | . | . | 10
CN(c1ccccc1)c1nc(N)c([N+](=O)[O-])c(N2CCCCC2)n1 | 1 | 1 | -1 | -1 | 2 | .
CCn1c(CSc2nccn2C)nc2cc(C(=O)O)ccc21 | 35* | -4 | . | 0 | 21 | 43*
CC(C)C(=O)N(c1ccc2oc(=O)sc2c1)S(=O)(=O)c1ccccc1 | 24* | -17 | 0 | 5 | 18 | 3
CCCC1CCC2(CCCN2CCOC(=O)Nc2ccccc2OC)CC1 (stereo not given) | . | . | -1 | . | . | .
CCOC(=S)SCC(=O)Nc1nc(-c2ccccc2)cs1 | 25* | -19 | 16 | 1 | 3 | 25*
CC1CC(C)(C)N2C(=O)C3(Nc4ccccc4S3)c3cccc1c32 (stereo not given) | 23* | 22 | . | -1 | 4 | 28*
Cc1ccc(-c2nn(-c3ccccc3)cc2C=O)o1 | 17* | -6 | -4 | -4 | 5 | 2
CC1SC(=S)N(c2ccc(N(C)C)cc2)C1=O (stereo not given) | 15* | 4 | 24 | 2 | 15 | 3
COc1cccc(C=NNc2nnc(NN=Cc3cccc(OC)c3OC)c3ccccc23)c1OC | . | . | 9 | . | . | .
COc1ccc(F)cc1S(=O)(=O)NCC(=O)NCc1cc(=O)n(C)c(=O)n1C | 0 | 0 | 9 | 6 | 6 | .
O=C1c2cccc3c(O)ccc(c23)C(=O)N1c1ccc(Cl)cc1 | 34* | 8 | -4 | -5 | 18 | 31*
Cc1nnc(Sc2cc(NCCCO)c([N+](=O)[O-])c3nonc23)s1 | . | . | -3 | . | . | .
O=C(O)CCN1C(=O)C2C3CC(C2C1=O)C1C(c2ccccc2)c2sc(=O)[nH]c2SC31 (stereo not given) | 17* | -2 | 6 | -2 | 3 | -5
O=C(Cn1sc2ccccc2c1=O)NC12CC3CC(CC(C3)C1)C2 | 16* | 0 | . | -2 | 2 | 30*
COCCn1cnc2c1c(=O)n(Cc1ccc(C#N)cc1)c(=O)n2Cc1ccccc1 | 20* | 7 | -2 | 1 | 9 | 2
Cc1ccc(C2CC(=O)Oc3cc(O)ccc32)cc1 (stereo not given) | 60* | 8 | -7 | 4 | 27 | 63*
Cc1ccc(C2CC(=O)Oc3cc(C)cc(C)c32)cc1 (stereo not given) | -6 | 17 | 9 | . | . | .
C#CCOCCOCCOCCNc1nc(N2CCOCC2)nc(N2CCN(C(=O)CCCCCCCCCCNC(=O)[C@@H](CCSC)n3cc(CCO)nn3)CC2)n1 | -2 | 8 | 10 | -3 | -9 | .
COc1ccc(-c2cc(C(=O)NCCN3CCOCC3)c3ccccc3n2)c(OC)c1 | 17* | 0 | 5 | 4 | 14 | -1
Cc1cc2c(cc1C)N(C(=O)CSc1nncn1C)C(C)(C)c1ssc(=S)c1-2 | 33* | 21 | -11 | 4 | -6 | 33*
O=c1[nH]nc(-c2ccc(OCc3ccc(Cl)cc3Cl)cc2)o1 | 89* | -54 | -1 | -1 | 11 | -2
O=C(C(=O)N1CCC(CNS(=O)(=O)c2cccc(C(F)(F)F)c2)CC1)c1cc2ccccc2o1 | . | . | 5 | . | . | .
O=C(NCCC1=CCCCC1)C(=O)NCc1ccccc1Cl | 6 | 3 | 2 | 8 | 4 | .
CC(=O)Nc1ccc(N2C(=O)c3cccc4c(O)ccc(c34)C2=O)cc1 | 39* | 6 | 7 | 1 | 25 | 36*
SMILES | PAD4 inh | Apaf-1 inh | TDP2 inh | Fh CTSL1 inh | GSTO1 counter | PAD4 confirm
Cc1cc(C)n(C(=O)/C(C#N)=N\Nc2ccccc2[N+](=O)[O-])n1 | -1 | 5 | -11 | 2 | -4 | .
COc1ccc(OC)c(C(C)NS(=O)(=O)c2cccs2)c1 (stereo not given) | -4 | -4 | 7 | . | . | .
CC(C)CCNC(=O)C(c1ccc(O)cc1)N(C(=O)C1COc2ccccc2O1)c1cccc(O)c1 (stereo not given) | 0 | 8 | 3 | 2 | -5 | .
COc1ccc(C2C(C#N)=C(N)Oc3c2c(C)nn3-c2ccccc2)cc1Cn1nc(C)c([N+](=O)[O-])c1C (stereo not given) | 42* | 10 | 24 | 3 | 26 | 8
Cc1cccc2c1N(C(=O)c1ccco1)C(C)(C)c1ssc(=S)c1-2 | 15* | 18 | -3 | 1 | -5 | 15
COc1cc(OC)cc(C(C)c2ccc(-c3ccccc3)cc2)c1 (stereo not given) | . | . | 1 | . | . | .
COc1cccc(C2NC(=S)N(Cc3ccc(Br)cc3)C(C)=C2C(C)=O)c1 (stereo not given) | . | . | -3 | . | . | .
COc1cccc(N2C(=O)CC(Nc3ccc(N4CCOCC4)cc3)C2=O)c1 (stereo not given) | 31* | -393 | . | -1 | 7 | 2
